Calls of active or inactive are those of the source. The calls are words filed in the database; no cut-off is given here.
What was measured:
[1] = Dissociation constant, pKa of the compound; format: physicochemical
[2] = target: Bacterial DNA-directed RNA polymerase (Bacteria) (UniProt P0A8V2+P0A7Z4+P0A8T7+P0A800); assay: Inhibition of Escherichia coli DNA-dependent RNA polymerase assessed as [3H]UMP incorporation into RNA using calf thymus DNA at 0.12 mM by liquid scintillation counting; format: protein-complex assay
How it was run: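 E. coli RNA polymerase purified through a high-salt glycerol gradient step, 87 units/ml. Mix: 56 mM Tris-HCl pH 7.8, 1.6 mM MnCl2, 150 mM KCl, 1.6 mM β-mercaptoethanol, 0.6 mM each GTP/ATP/CTP, 0.15 mM [5-3H]-UTP, 0.12 mM P/l calf thymus DNA, drug at 0.12 mM. Started with enzyme at 37°C and sampled over time. TCA-insoluble RNA collected on filters and scintillation counted.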

P388 = assay: Antitumor activity against mouse P388 cells allografted in mouse assessed as tumor growth inhibition at 0.25 to 10 mg/kg; format: functional, organism-based
How it was run: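 Screened by the NCI Drug Research and Development Branch against P388 lymphocytic leukemia in mice. Dosing was daily at 0.25-10.0 mg/kg, given by peritoneal injection in water.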

[3] = Solubility of the compound in H2O at pH >7; format: physicochemical
[4] = Dissociation constant, pKa of the compound in 20% EtOH/H2O; format: physicochemical
Salmonidae [5] = assay: Binding affinity to salmon sperm DNA assessed as first order dissociation rate at pH 7.8 by stop-flow technique in presence of 1 mM Na+ ionic strength
How it was run: (§1)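 Salmon sperm DNA–drug complex preformed without SDS at 6 μM drug and 0.36 mM DNA P/l. Dissociation was started by mixing with 0.2% SDS and followed at 480 nm by stop-flow at 15°C. Buffers were 10 mM MES at pH 6.2 and 1 mM PIPES at pH 7.8, with Na+ set by NaCl. First-order k (sec⁻¹) was taken from rate plots over ≥2.5 half-lives.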

Salmonidae [6] = assay: Binding affinity to salmon sperm DNA assessed as first order dissociation rate at pH 6.2 by stop-flow technique in presence of 5 mM Na+ ionic strength; how it was run: as §1
Salmonidae [7] = assay: Binding affinity to salmon sperm DNA assessed as first order dissociation rate at pH 7.8 by stop-flow technique in presence of 201 mM Na+ ionic strength; how it was run: as §1
[8] = Retardation factor of the compound in 10% methanol-chloroform by TLC; format: physicochemical
Salmonidae [9] = assay: Binding affinity to salmon sperm DNA assessed as first order dissociation rate at pH 6.2 by stop-flow technique in presence of 21 mM Na+ ionic strength; how it was run: as §1
Salmonidae [10] = assay: Binding affinity to salmon sperm DNA assessed as first order dissociation rate at pH 7.8 by stop-flow technique in presence of 21 mM Na+ ionic strength; how it was run: as §1

Chain of Bacterial DNA-directed RNA polymerase (Bacteria) (P0A7Z4 whole entry partner): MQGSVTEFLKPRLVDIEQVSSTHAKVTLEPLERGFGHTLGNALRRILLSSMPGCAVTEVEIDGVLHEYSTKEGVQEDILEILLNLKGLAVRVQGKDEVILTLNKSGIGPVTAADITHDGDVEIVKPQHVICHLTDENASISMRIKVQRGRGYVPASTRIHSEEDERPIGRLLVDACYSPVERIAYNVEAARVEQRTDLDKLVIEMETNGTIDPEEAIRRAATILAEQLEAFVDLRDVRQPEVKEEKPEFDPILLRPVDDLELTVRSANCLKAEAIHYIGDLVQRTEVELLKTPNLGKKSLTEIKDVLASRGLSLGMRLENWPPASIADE
Chain of Bacterial DNA-directed RNA polymerase (Bacteria) (P0A800 2-91 partner limits assumed): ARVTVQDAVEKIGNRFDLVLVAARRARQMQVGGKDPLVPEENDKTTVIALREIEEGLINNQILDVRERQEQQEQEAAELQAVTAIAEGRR
Chain of Bacterial DNA-directed RNA polymerase (Bacteria) (P0A8T7 whole entry partner): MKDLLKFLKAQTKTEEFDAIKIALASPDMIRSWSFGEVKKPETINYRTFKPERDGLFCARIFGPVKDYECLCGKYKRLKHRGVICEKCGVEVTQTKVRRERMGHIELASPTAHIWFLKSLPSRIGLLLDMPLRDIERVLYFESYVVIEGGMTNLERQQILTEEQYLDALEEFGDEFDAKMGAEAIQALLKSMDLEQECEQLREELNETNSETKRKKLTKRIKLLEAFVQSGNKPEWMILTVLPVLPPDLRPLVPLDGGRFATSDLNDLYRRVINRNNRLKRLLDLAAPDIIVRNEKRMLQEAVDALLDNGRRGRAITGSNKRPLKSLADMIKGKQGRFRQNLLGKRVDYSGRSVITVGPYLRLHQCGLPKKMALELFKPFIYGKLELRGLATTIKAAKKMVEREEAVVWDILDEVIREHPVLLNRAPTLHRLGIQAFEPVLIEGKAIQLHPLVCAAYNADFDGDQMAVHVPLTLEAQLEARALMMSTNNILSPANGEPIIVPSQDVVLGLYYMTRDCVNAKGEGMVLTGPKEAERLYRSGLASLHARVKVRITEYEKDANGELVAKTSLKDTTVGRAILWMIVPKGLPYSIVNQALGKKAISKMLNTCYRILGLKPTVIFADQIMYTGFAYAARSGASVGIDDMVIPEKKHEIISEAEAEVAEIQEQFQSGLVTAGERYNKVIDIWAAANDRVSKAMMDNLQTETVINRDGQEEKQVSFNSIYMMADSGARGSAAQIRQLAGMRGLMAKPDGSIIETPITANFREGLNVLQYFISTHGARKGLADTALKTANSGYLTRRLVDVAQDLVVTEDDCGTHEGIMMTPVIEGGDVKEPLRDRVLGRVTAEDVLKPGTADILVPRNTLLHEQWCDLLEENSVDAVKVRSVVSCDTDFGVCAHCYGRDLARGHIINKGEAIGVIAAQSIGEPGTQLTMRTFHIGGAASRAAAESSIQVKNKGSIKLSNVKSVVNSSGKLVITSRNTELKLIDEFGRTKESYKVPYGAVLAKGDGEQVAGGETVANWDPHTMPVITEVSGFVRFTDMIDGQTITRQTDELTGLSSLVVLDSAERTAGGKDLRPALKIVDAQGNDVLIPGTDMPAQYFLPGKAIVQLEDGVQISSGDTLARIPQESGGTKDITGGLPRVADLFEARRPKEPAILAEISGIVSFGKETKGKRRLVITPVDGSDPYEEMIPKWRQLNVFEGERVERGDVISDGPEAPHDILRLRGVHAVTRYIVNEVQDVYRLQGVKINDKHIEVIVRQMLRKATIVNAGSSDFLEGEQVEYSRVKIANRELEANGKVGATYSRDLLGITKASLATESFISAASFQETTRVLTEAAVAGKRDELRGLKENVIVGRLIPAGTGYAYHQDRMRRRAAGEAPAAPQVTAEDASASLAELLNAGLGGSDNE
Chain of Bacterial DNA-directed RNA polymerase (Bacteria) (P0A8V2 whole entry): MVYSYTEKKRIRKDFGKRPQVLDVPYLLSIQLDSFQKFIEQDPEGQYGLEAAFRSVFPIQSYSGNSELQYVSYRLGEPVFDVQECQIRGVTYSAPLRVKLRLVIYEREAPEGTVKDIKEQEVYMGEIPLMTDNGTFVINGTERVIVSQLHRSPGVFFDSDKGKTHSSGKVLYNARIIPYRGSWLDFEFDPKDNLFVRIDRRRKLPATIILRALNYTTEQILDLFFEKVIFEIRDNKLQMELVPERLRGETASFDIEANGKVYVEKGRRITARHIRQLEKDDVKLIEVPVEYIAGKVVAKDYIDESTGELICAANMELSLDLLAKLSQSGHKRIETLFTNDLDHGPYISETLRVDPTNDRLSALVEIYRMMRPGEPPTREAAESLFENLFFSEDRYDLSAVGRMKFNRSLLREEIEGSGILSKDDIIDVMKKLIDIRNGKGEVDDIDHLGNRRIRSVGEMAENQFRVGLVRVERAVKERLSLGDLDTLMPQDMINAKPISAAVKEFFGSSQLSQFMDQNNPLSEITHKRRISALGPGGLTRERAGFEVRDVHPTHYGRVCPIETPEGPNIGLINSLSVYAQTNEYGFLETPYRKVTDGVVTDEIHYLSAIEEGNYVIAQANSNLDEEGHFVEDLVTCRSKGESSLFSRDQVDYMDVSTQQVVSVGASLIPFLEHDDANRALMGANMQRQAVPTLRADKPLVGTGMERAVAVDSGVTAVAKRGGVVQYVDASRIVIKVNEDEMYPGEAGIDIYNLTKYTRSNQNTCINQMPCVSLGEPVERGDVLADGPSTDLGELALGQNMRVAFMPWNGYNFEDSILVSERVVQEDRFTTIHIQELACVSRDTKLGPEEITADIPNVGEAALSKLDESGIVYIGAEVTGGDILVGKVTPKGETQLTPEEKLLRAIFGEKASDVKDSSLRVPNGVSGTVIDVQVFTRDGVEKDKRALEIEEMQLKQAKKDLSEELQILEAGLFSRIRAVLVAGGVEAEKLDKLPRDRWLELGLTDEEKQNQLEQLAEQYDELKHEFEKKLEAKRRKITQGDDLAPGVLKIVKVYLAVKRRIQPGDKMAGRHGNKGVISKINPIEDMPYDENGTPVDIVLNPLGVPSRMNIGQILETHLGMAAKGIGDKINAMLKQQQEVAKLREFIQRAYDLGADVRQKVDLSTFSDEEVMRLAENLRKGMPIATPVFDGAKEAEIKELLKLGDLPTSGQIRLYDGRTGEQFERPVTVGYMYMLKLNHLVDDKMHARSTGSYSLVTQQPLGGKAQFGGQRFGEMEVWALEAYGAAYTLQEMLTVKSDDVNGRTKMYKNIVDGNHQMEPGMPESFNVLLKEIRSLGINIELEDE

| pKa [1] | inhibition [2] | solubility [3] | pKa [4] | K (Salmonidae [5]) | K (Salmonidae [6]) | K (Salmonidae [7]) | Rf [8] | K (Salmonidae [9]) | K (Salmonidae [10]) | SMILES | TGI (P388) |
| --- | --- | --- | --- | --- | --- | --- | --- | --- | --- | --- | --- |
| 7.39 | Active |  |  |  |  |  |  |  |  | COc1cccc2c1C(=O)c1c(O)c3c(c(O)c1C2=O)C[C@@](O)(C(C)=O)C[C@@H]3O[C@H]1C[C@H](NC(=O)CNC(=O)CN(C)C)[C@H](O)[C@H](C)O1 | Active |
|  |  | Insoluble | 7.2 |  |  |  |  |  |  | CCCN(CCC)CC(=O)N[C@H]1C[C@H](O[C@H]2C[C@](O)(C(C)=O)Cc3c(O)c4c(c(O)c32)C(=O)c2c(OC)cccc2C4=O)O[C@@H](C)[C@H]1O | inactive |
| 8.99 | Active |  |  | 1.37 s⁻¹ | 0.98 s⁻¹ | 2.88 s⁻¹ | 0.17 | 0.98 s⁻¹ | 1.57 s⁻¹ | COc1cccc2c1C(=O)c1c(O)c3c(c(O)c1C2=O)C[C@@](O)(C(C)=O)C[C@@H]3O[C@H]1C[C@H](N)[C@H](O)[C@H](C)O1.Cl [DAUNORUBICIN HYDROCHLORIDE] | Active |
| 7.35 | Active |  |  |  |  |  | 0.68 |  |  | COc1cccc2c1C(=O)c1c(O)c3c(c(O)c1C2=O)C[C@@](O)(C(C)=O)C[C@@H]3O[C@H]1C[C@H](NC(=O)CN(C)C)[C@H](O)[C@H](C)O1 | Active |

Reference: ChEMBL document CHEMBL3272314, “Sturcture-activity relationship of daunorubicin and its peptide derivatives” (J Med Chem, 1976)
